Screens: PubChem, several laboratories
This is a sample that favours compounds with a hit; in the whole collection about 2.9% have one here.
Dynein cargo inh: dynein cargo transport inhibition; 3617.4 mouse cells, GR-EGFP nuclear translocation imaging; test concentration mostly 20 µM; stimulated with dexamethasone, 1 µM; stronger effect = lower value; z-score, hits read low; actives 0.47% (n = 220,000);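 active means plate z-score of nuclear minus cytoplasmic receptor signal below a set negative limit, without overly bright fluorescence or cell loss, cut at about -3.5 in these data, passing the limit was not always enough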;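 further: z-score of nuclear minus cytoplasmic ring GR-EGFP intensity difference per well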
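Buffer or medium: Induction medium lacking tetracycline, stripped serum | Also added: Dexamethasone agonist, 1.0 µM final, for 30 min | Timing: 48 h induction, 1 h compound, 30 min dex at 37 °C | Detection: Formaldehyde fixation, Hoechst nuclear stain, 10x automated fluorescence imaging | Measure: Nuclear versus cytoplasmic GR-EGFP signal, averaged per well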
MEKK2 WT-MEK5: raises or lowers MEK5 binding to wildtype human MEKK2 PB1 domain | Q9Y2U5 | bead flow cytometry, Alexa488-MEK5 binding to MEKK2 WT; actives lie on both sides | binding response (% of control), % at 10 µM | actives 1.1% (n = 290,000) | AID 1531; in the data active means binding response below about 67% or above about 130%
B2AR ag: human beta-2 adrenergic receptor agonism by FAP; P07550; actives 0.43% (n = 340,000); response, % (test concentration not listed); Am2.2-beta2AR cells, FAP receptor internalization, flow cytometry; AID 504454;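 active means response above a set limit, near 3 SD of response in nonfluorescent compounds, cut at about 42% in these data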
MEKK2mut PB1 HTS: signal of MEK5 binding to mutant human MEKK2 PB1 domain; bead flow cytometry, Alexa488-MEK5 binding to MEKK2 mutant; actives 0.35% (n = 290,000); AID 1530; percent response, % at 10 µM; in the data active means percent response above about 24%, passing the limit was not always enough
ATG4B inhibitor: blocks human ATG4B protease cleavage of LC3 substrate; Q9Y4P1; ATG4B cleavage of LC3-PLA2, NBD-HPC fluorescence, 1 h; inhibition, % at 8.33 µM; actives 0.51% (n = 340,000); AID 504462; in the data active means inhibition above about 40%
MEKK3 PB1 HTS: raises or lowers MEK5 binding to the human MEKK3 PB1 domain; bead-based flow cytometry, Alexa488-MEK5 binding to MEKK3; actives lie on both sides; 0 = blocked by unlabeled MEK5, 100 = vehicle; AID 1529; Q99759; binding response (% of control), % at 10 µM; actives 1.4% (n = 290,000);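 active means binding response more than 3 SD above or below the average of its plate-row segment, actives on both sides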;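 further: Alexa488 bead fluorescence after subtracting the streptavidin-only scavenger bead signal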
Target sequence (Q99759 whole entry, looked up, the tested form may be a part): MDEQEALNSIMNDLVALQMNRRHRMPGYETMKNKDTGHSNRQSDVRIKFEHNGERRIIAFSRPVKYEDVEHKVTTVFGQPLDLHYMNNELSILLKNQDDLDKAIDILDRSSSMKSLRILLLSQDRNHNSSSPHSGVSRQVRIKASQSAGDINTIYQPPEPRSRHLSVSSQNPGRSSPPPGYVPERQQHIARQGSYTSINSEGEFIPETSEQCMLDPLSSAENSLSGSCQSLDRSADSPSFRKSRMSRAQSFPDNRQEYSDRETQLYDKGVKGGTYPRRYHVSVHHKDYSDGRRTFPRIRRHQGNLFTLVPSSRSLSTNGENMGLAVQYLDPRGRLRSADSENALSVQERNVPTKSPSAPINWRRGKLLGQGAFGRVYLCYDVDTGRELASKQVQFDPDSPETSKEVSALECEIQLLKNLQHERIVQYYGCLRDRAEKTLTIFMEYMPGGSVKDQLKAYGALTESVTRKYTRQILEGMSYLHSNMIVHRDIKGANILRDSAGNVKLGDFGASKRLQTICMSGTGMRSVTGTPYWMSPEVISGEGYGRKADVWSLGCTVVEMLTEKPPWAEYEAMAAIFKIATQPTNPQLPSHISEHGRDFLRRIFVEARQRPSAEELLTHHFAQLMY
B2AR ag CP1: human beta-2 adrenergic receptor agonism, cherry pick. actives 25% (n = 1,100). shares compounds with B2AR ag. Am2.2-beta2AR cells, FAP surface receptor, flow cytometry; stronger effect = lower value. percent response (surface receptor), % at 10 µM;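 active means surface receptor percent response at or below 58%, roughly 3 SD from nonfluorescent compounds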
B2AR FAP counter: fluorescence artifact in beta-2AR agonist FAP counterscreen; calls only at 10 µM; AID 588765; 1,100 tested, under 10 active; shares compounds with B2AR ag; Am2.2 cells, FAP fluorogen flow cytometry; stronger effect = lower value;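 active means percent response below a set limit in fluorescence channel 1 and below 50% in channel 8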
Active calls of the source: *; i = inactive; · = no result given.

SMILES | Dynein cargo inh | MEKK2 WT-MEK5 | B2AR ag | MEKK2mut PB1 HTS | ATG4B inhibitor | MEKK3 PB1 HTS | B2AR ag CP1 | B2AR FAP counter
O=C1CCN(Cc2nnnn2CC2CCCO2)c2ccccc2N1 (stereo not drawn) | -0.22 | 102 | 42* | 3 | 3 | 100 | 105 | i
Cc1ccc(C(=O)NCC(C)NC(=O)c2ccc(C)c(C)c2)cc1C (stereo not drawn) | · | · | 4 | · | -2 | · | · | ·
Cc1nn(-c2ccccn2)c2nc(-c3cccs3)cc(C(=O)NCc3ccco3)c12 | -0.71 | 97 | 43* | -3 | -15 | 97 | 73 | i
Cn1c(SCC(=O)NCC2CCCO2)ncc(C(=O)Nc2ccc(Cl)cc2)c1=O (stereo not drawn) | · | · | 75* | · | 0 | · | 79 | i
COc1ccc(/C(O)=C2\C(=O)C(=O)N(c3cc(C)on3)C2c2ccccc2OC)cc1 (stereo not drawn) | -0.48 | 101 | 50* | 1 | -4 | 102 | 112 | i
Cc1ccc(C)c(S(=O)(=O)N2CCN(C(=O)C3CCN(C(=O)c4ccc(F)cc4)CC3)CC2)c1 | · | · | 60* | · | -12 | · | 111 | i
Cc1cc(NC(=O)CSc2nc3cc(C(=O)NCCCOC(C)C)ccc3c(=O)n2Cc2ccco2)no1 | 1.9 | 84 | -4 | -2 | -5 | 81 | · | ·
O=C(CCc1nnc2ccc(NCc3ccco3)nn12)Nc1ccc(F)cc1 | · | 104 | 0 | 9 | 2 | 104 | · | ·
O=C(c1ccccc1)c1ccc(COC(=O)c2cnccn2)cc1 | 0.32 | 105 | 4 | 1 | -2 | 105 | · | ·
CCN1CCN(C(C)CCc2ccccc2)CC1 (stereo not drawn) | · | 111 | -3 | 10 | -3 | 108 | · | ·
Cc1cccc(NC2=C/C(=N/S(=O)(=O)c3cccs3)c3ccccc3C2=O)c1 | -0.34 | 92 | 21 | 0 | 28 | 99 | · | ·
Clc1ccccc1OCc1nnc(-c2ccccc2Br)o1 | -0.85 | 102 | -9 | 4 | 29 | 104 | · | ·
COc1ccc(C)cc1N(CC(=O)N1CCCCCC1)S(=O)(=O)c1ccc(C)cc1 | · | 103 | -4 | 4 | -4 | 99 | · | ·
O=C(NCc1ccccn1)c1ccc(Cn2c(=S)[nH]c3ccc(Br)cc3c2=O)cc1 | -0.91 | 91 | -14 | -7 | -6 | 97 | · | ·
Cc1ccc(C)c(C(=O)CCC(=O)NNC(=O)c2cccs2)c1 | · | · | 2 | · | 2 | · | · | ·
CCOCCOC(=O)c1ccc(NC(=O)c2cc3ccccc3o2)cc1 | · | · | 2 | · | 6 | · | · | ·
COc1cccc(C(=O)C2CCCN(Cc3cccn3-c3ccccn3)C2)c1 (stereo not drawn) | -1.3 | 105 | 4 | 7 | 13 | 102 | · | ·
Cc1ncc(CN2CCCC(C(=O)Nc3ccc(-c4cccc(F)c4)cc3)C2)cn1 (stereo not drawn) | · | 104 | 91* | 4 | 19 | 99 | 21* | i
CC(C)(C)c1ccc(C(=O)NCCCN2CCN(CCCNC(=O)c3ccc(C(C)(C)C)cc3)CC2)cc1 | -0.36 | 118 | 49* | 8 | -9 | 103 | 81 | i
COC/C=C/C1=CC2=CC(=O)C(C)(OC(=O)c3cnc4ccccc4n3)C(=O)C2=CN1c1ccccc1 (stereo not drawn) | -3.2 | 94 | · | 4 | 3 | 95 | · | ·
CCOc1ccccc1C(=O)NCC(=O)OCc1csc(CC(=O)Nc2ccc(C)cc2)n1 | · | · | 85* | · | -4 | · | 12* | i
CCc1cc2ccc(C)cc2nc1SCC(=O)Nc1cc(C)on1 | -0.31 | 91 | 1 | -10 | -7 | 90 | · | ·
CC1(c2ccc(Cl)cc2)NC(=O)N(CC(=O)N2CCc3ccccc32)C1=O (stereo not drawn) | · | · | 4 | · | -4 | · | · | ·
C=CCn1c(CCNC(=O)c2cccs2)nnc1SCC(=O)c1ccc(Br)cc1 | -0.87 | 97 | 98* | 2 | -5 | 102 | 19* | i
O=C(CSCC(=O)Nc1ccc2ccccc2c1)NCc1ccccc1 | 0.3 | 105 | -8 | 1 | -20 | 104 | · | ·
SMILES | Dynein cargo inh | MEKK2 WT-MEK5 | B2AR ag | MEKK2mut PB1 HTS | ATG4B inhibitor | MEKK3 PB1 HTS | B2AR ag CP1 | B2AR FAP counter
O=C(c1cc(-c2ccc(Cl)cc2)n(-c2cc(Cl)ccc2Cl)n1)N1CCOCC1 | 0.92 | 102 | 62* | 1 | -2 | 98 | 129 | i
COc1cccc(OC)c1C(=O)Nc1cccc(S(=O)(=O)Nc2ccccc2Cl)c1 | · | · | 1 | · | -12 | · | · | ·
Cc1ccc(-n2c3nc(=O)[nH]c(=O)c-3cc3cc([N+](=O)[O-])ccc32)cc1 | -2 | 101 | 51* | -1 | 27 | 118 | 108 | i
CC(Sc1nc(-c2ccccc2)cc(C(F)(F)F)n1)C(=O)N1CCCC1 (stereo not drawn) | -0.34 | 102 | 54* | 8 | 0 | 104 | 55* | i
c1ccc(-c2nccc(-c3ccc(-n4cnc5ccccc54)cc3)n2)cc1 | -0.75 | · | 71* | · | -12 | · | 96 | i
Cc1ccc2c(c1)nnn2C1CCN(S(=O)(=O)c2ccc(C(=O)N(C)C)cc2)CC1 | -0.48 | 95 | -12 | -2 | -17 | 99 | · | ·
COCC(=O)N1CCC(Oc2ccc(C(=O)N[C@H](C(=O)OC)C(C)C)cc2)CC1 | · | 105 | -2 | 2 | -5 | 106 | · | ·
Cc1ccc2c(c1)C(c1ccncc1)=NNC(c1ccccc1)=N2 | 2 | 88 | -8 | -9 | 3 | 88 | · | ·
Cc1ccc(OCC(=O)NNC(=O)C2CSC3(C)CCC(=O)N23)cc1 (stereo not drawn) | · | · | -1 | · | 2 | · | · | ·
COCC(C)OC(=O)c1c(N)n(-c2ccc(OC)c(OC)c2)c2nc3ccccc3nc12 (stereo not drawn) | 0.81 | 95 | · | -5 | -2 | 96 | · | ·
CCc1nc(SCc2ccccc2C#N)n[nH]1 | · | 101 | 7 | 1 | -4 | 98 | · | ·
